Peptide text beside a SMILES is read from it. * marks the point of attachment. X1 = O=C(c1ccc(Oc2ccc3c4nc5nc(nc6[nH]c(nc7nc(nc([nH]4)c3c2)-c2ccccc2-7)c2ccccc62)-c2ccccc2-5)cc1)*
Assays:
[1] = reference standard in DMF; cited from earlier work
[2] = reference standard in DMF; cited from earlier work; remark: listed apart in the source
HT29 cells [3] = experiment: Annexin V-GFP/PI costaining assay; assay type: cell-based, human; details: 0.5 μM for 10 min
[4] = Solubility and aggregation state; assay type: physicochemical; details: 2 μM in DMF and in PBS with 0.01% Tween 80 (v/v); intense, sharp Q band at 672 nm (DMF) or 680 nm (PBS); UV-Vis
HT29 cells [5] = experiment: Photocytotoxicity, MTT assay; assay type: cell-based, human; details: absence of light, both incubation conditions
Outline: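 HT29 cells (1 × 10^4 per well) were plated overnight. A DMSO stock of test compound was diluted in medium and applied for 10 min at 37 °C. Cells were rinsed with PBS, refed, and held 0 or 6 h with no red-light illumination. MTT (3 mg mL−1 in PBS) was added for 4 h, DMSO added, and A490 read. Viability is relative to compound-free control wells, averaged over 4 data points.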

[6] = tested on: HT29 tumour-bearing nude mice; experiment: In vivo biodistribution by near-infrared fluorescence imaging; design: species or system mouse; details: 20 nmol intravenous; for Fluorescence intensity in the tumour area over time: imaged over 48 h, four mice per conjugate
Outline: (§1)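 Female Balb/c nude mice (20–25 g) carried subcutaneous HT29 tumours on the back (about 1 × 10^7 cells in HBSS) grown to 60–100 mm3. They received 20 nmol test compound in water with 1% DMSO by tail-vein injection. NIR imaging (ex 680 nm, em ≥700 nm) ran from pre-dose to 48 h. At 48 h, tumour, heart, lung, spleen, kidney and liver were assayed for fluorescence per unit area and reported as tumour/organ ratio. Data are mean ± SD, n = 4.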

[7] = as above; design: species or system mouse; details: mouse, in vivo, iv, 20 nmol
Outline: as §1

[8] = tested on: HT29 human colorectal adenocarcinoma cells; experiment: Cellular uptake by confocal fluorescence microscopy; assay type: cell-based; details: 2 μM for 10 min at 37 °C, then 6 h in drug-free medium at 4 °C
Outline: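 HT29 cells (about 2 × 10^5, RPMI with 10% FBS) were seeded on confocal dishes and left overnight at 37 °C, 5% CO2. They were exposed to 2 μM test compound for 10 min at 37 °C, washed three times with PBS, then held in drug-free medium for 6 h at 4 °C or 37 °C. Bright-field and fluorescence images were taken by confocal microscopy.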

[9] = tested on: A431 human epidermoid carcinoma cells; details: read-out: IC50 (photocytotoxicity); cited from earlier work

[Zn+2].c1ccc2c(c1)-c1nc-2nc2[n-]c(nc3nc([n-]c4nc(n1)-c1ccccc1-4)-c1ccccc1-3)c1ccccc21 [ZnPc, zinc(II) phthalocyanine]
Fluorescence quantum yield ΦF [1]: 0.28 | Singlet oxygen quantum yield ΦΔ [2]: 0.56

N=C(N)NCCC[C@H](NC(=O)[C@@H](N)CCC(N)=O)C(=O)N[C@@H](Cc1c[nH]cn1)C(=O)N[C@@H](CCCCN)C(=O)N1CCC[C@H]1C(=O)N[C@@H](CCCNC(=N)N)C(=O)N[C@@H](CCC(=O)O)C(=O)NCC(=O)NCC(=O)NCC(=O)NCC(=O)N[C@@H](CO)C(=O)N[C@@H](CCCCNC(=O)c1ccc(Oc2ccc3c4nc5nc(nc6[nH]c(nc7nc(nc([nH]4)c3c2)-c2ccccc2-7)c2ccccc62)-c2ccccc2-5)cc1)C(N)=O [compound 4] (H-QRHKPREGGGGSK(X1)-NH2)
Cell-death pathway, PDT effect on the cell membrane (HT29 cells [3]; irradiated immediately (λ > 610 nm, 18 mW cm^-2, 20 min)): cell necrosis | Cell-death pathway, PDT effect after internalisation (HT29 cells [3]; then 6 h post-incubation before irradiation (λ > 610 nm, 18 mW cm^-2, 20 min)): mainly through apoptosis | Solubility and aggregation state from the Q band [4]: soluble and remained non-aggregated in both media | Dark toxicity (HT29 cells [5]): did not show significant dark toxicity | Fluorescence intensity in the tumour area over time [6]: increased along with time | tissue to tissue ratio at 48 h [7]: < 1 | Internalisation on post-incubation at 4 °C [8]: internalisation was not significant

EPRQRHKGGGGSK [compound 5]
Tumour selectivity (tumour/organ ratio) compared with conjugate 4 ([6]; ex vivo at 48 h, four mice): consistently lower for all the organs | Fluorescence intensity in the tumour area over time [6]: remained weak throughout the period

GYHWYGYTPQNVI [GE11 conjugate]
IC50 [9]: 14 µM

Source: article PMC9065697 (RSC Advances, 2019)
